Source: ChEMBL document CHEMBL1154907, “Synthesis and preclinical evaluations of 2-(2-fluorophenyl)-6,7-methylenedioxyquinolin-4-one monosodium phosphate (CHM-1-P-Na) as a potent antitumor agent” (J Med Chem, 2010)
Calls of active or inactive are those of the source. The calls are words filed in the database; no cut-off is given here.

Key:
U-251 = test: Growth inhibition of human U251 cells by SRB assay; assay type: functional
Outline: (§1)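 Cancer cell panel; growth measured by sulforhodamine B colorimetric method across five concentrations from 10^-4 to 10^-8 M; GI50, TGI and LC50 derived from computer-analysed dose-response curves.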

HCT-116 = test: Growth inhibition of human HCT116 cells by SRB assay; assay type: functional
Outline: (§2)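 Human cancer cell panel; five concentrations from 10^-4 to 10^-8 M; growth measured by sulforhodamine B colorimetric method; GI50, TGI and LC50 derived from computer-analysed dose-response curves.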

[1] = target: Glutamate decarboxylase (Clostridium perfringens (strain 13 / Type A)) (UniProt Q8XIQ6); test: Inhibition of Clostridium perfringens glutamate decarboxylase at 10 uM by enzyme assay
Outline: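 Single-concentration screen at 10 μM in a contract enzyme assay panel run under standard protocols. Read-out is percent inhibition of the enzyme.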

SK-OV-3 [2] = test: Induction of mitotic arrest in human SKOV3 cells assessed as increase in securin expression at 10 uM after 24 hrs by Western blot; assay type: functional, cell-based
Outline: (§3)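 SKOV-3 cells in DMEM/F-12 with 10% fetal calf serum, treated with 10 μM or vehicle (DMSO). Lysates, 50 μg protein, resolved by SDS-PAGE, transferred to PVDF, probed for cyclin B1 or securin with β-actin loading control; ECL detection, bands quantified by phosphorimaging; at least three separate experiments.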

[3] = Growth inhibition of human DMS144 cells by SRB assay; assay type: functional; outline: as §2
HCT-15 = test: Growth inhibition of human HCT15 cells by SRB assay; assay type: functional; outline: as §2
SK-OV-3 [4] = test: Cell cycle arrest in human SKOV3 cells assessed as increase in accumulation of hypodiploid cells at 10 uM after 48 hrs by propidium iodide-based flow cytometry; assay type: functional
Outline: (§4)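 SKOV-3 cells (DMEM/F-12, 10% fetal calf serum) treated with 10 μM for 6, 12, 24, 36 or 48 h; trypsinized, PBS-washed, fixed in 70% ice-cold ethanol overnight at -20 °C, RNase A treated, propidium iodide stained; DNA content by flow cytometry, phase percentages and hypodiploid fraction scored.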

[5] = Toxicity in ip dosed nude mouse assessed as maximum tolerated dose; assay type: organism-based; settings: in vivo
MCF7 = test: Growth inhibition of human MCF7 cells by SRB assay; assay type: functional; outline: as §2
SK-OV-3 [6] = test: Induction of mitotic arrest in human SKOV3 cells assessed as microtubule disruption at 10 uM after 24 hrs by SDS-PAGE; assay type: functional, cell-based
Rattus norvegicus = species: Rattus norvegicus; test: Displacement of […] from benzodiazepine binding site of rat GABAA receptor at 10 uM radioligand binding assay
Outline: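 Radioligand binding screen run by contract lab under standard protocols; rat GABA_A sites; single-point inhibition at 10 μM, with IC50 determined where inhibition was significant.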

HT-29 = test: Growth inhibition of human HT-29 cells by SRB assay; assay type: functional; outline: as §2
[7] = Cmax in CD1 mouse at 10 mg/kg, ip; assay type: ADME, organism-based; parameters: dose 10 mg/kg, route intraperitoneal; settings: in vivo
Outline: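 Male CD-1 (Crl.) mice (22-24 g), single 10 mg/kg dose. Prodrug in 9% NaHCO3/water (1 mg/mL) given iv by tail vein or po by gavage after 4 h fast; parent given ip in cremophor/DMSO/saline 20/5/75 (2 mg/mL). Plasma sampled to 27 h, three mice per time point, acetonitrile precipitation, LC-MS/MS (ESI positive); parameters from mean plasma concentrations.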

[8] = target: Cathepsin S (Homo sapiens) (UniProt P25774); test: Inhibition of human cathepsin S at 10 uM by enzyme assay
Outline: (§5)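 Commercial spectrum screen of enzyme assays under standard protocols; percent inhibition tested at 10 μM; IC50 determined for targets showing significant inhibition at that concentration; SEM given where multiple independent determinations.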

[9] = Growth inhibition of human HBC4 cells by SRB assay; assay type: functional; outline: as §2
[10] = Growth inhibition of human BSY1 cells by SRB assay; assay type: functional, BSY-1; outline: as §2
ACHN = test: Growth inhibition of human ACHN cells by SRB assay; assay type: functional; outline: as §2
SK-OV-3 [11] = test: Cell cycle arrest in human SKOV3 cells assessed as decrease in accumulation at G0/G1 phase at 10 uM after 36 hrs by propidium iodide-based flow cytometry; assay type: functional; outline: as §4
SK-OV-3 [12] = test: Cell cycle arrest in human SKOV3 cells assessed as increase in accumulation at G2/M phase at 10 uM after 36 hrs by propidium iodide-based flow cytometry; assay type: functional; outline: as §4
MKN-74 = test: Growth inhibition of human MKN74 cells by SRB assay; assay type: functional; outline: as §2
SK-OV-3 [13] = test: Growth inhibition of human SKOV3 cells by SRB assay; assay type: functional; outline: as §1
OVCAR-8 = test: Growth inhibition of human OVCAR8 cells by SRB assay; assay type: functional; outline: as §2
NCI-H226 = test: Growth inhibition of human NCI-H226 cells by SRB assay; assay type: functional; outline: as §2
MDA-MB-231 = test: Growth inhibition of human MDA-MB-231 cells by SRB assay; assay type: functional; outline: as §2
MAO-A = MAO-A (Homo sapiens, UniProt P21397); test: Inhibition of human MAO-A at 10 uM by enzyme assay; outline: as §5
SK-OV-3 [14] = test: Induction of mitotic arrest in human SKOV3 cells assessed as increase in […] upregulation at 10 uM after 24 hrs by SDS-PAGE; assay type: functional, cell-based
Outline: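 SKOV-3 cells treated with vehicle (DMSO) or 10 μM for indicated times, or indicated doses for 24 h; whole-cell lysates resolved by SDS-PAGE, blotted and probed with anti-BubR1 mouse mAb; ECL detection.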

MKN-7 = test: Growth inhibition of human MKN7 cells by SRB assay; assay type: functional; outline: as §2
OVCAR-3 = test: Antitumor activity against human OVCAR-3 cells xenografted in nude mouse assessed as increase in lifespan of organism at 200 mg/kg, ip administered in Q7D x 3 schedule relative to control; assay type: functional; settings: route intraperitoneal
SK-OV-3 [15] = test: Induction of mitotic arrest in human SKOV3 cells assessed as increase in cyclin B1 expression at 10 uM after 24 hrs by Western blot; assay type: functional, cell-based; outline: as §3
KM12 = test: Growth inhibition of human KM12 cells by SRB assay; assay type: functional; outline: as §2

Cathepsin S (Homo sapiens), sequence (P25774 115-331 limits assumed): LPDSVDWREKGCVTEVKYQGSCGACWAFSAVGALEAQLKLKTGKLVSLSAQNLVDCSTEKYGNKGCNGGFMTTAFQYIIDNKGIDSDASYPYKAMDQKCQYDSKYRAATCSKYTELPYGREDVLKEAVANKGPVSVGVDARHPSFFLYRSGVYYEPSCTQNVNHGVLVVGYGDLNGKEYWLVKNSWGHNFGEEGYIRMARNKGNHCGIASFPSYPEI
MAO-A, sequence (P21397 whole entry): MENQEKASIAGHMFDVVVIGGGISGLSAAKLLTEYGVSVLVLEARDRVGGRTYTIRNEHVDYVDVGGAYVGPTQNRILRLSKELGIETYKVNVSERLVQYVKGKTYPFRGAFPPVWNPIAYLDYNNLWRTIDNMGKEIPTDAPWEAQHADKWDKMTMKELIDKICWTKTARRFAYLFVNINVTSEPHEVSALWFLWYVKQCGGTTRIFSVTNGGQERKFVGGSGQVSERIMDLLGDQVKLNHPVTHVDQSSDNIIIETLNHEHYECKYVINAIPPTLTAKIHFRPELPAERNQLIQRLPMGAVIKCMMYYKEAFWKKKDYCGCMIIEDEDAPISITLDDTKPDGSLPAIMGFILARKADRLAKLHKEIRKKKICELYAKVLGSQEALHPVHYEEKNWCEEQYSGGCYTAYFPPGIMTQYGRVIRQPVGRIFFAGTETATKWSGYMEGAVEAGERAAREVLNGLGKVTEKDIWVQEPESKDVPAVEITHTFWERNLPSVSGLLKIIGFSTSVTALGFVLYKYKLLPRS

## O=c1cc(-c2ccccc2F)[nH]c2cc3c(cc12)OCO3
U-251; U-251
  GI50: 69.2 nM
U-251; U-251, read-out: pLC50 (converted)
  CC50: > 100000 nM
U-251; U-251, read-out: pTGI (converted)
  TGI: 18200 nM
HCT-116; HCT-116
  GI50: 64.6 nM
HCT-116; HCT-116, read-out: pLC50 (converted)
  CC50: > 100000 nM
HCT-116; HCT-116, read-out: pTGI
  TGI: > 100000 nM
[1]
  inhibition: 66%
SK-OV-3 [2]
  Activity: Active
[3]; DMS144
  GI50: 53.7 nM
[3]; DMS144, read-out: pLC50 (converted)
  CC50: > 100000 nM
[3]; DMS144, read-out: pTGI (converted)
  TGI: 676 nM
HCT-15; HCT-15
  GI50: 50.1 nM
HCT-15; HCT-15, read-out: pLC50 (converted)
  CC50: > 100000 nM
HCT-15; HCT-15, read-out: pTGI
  TGI: > 100000 nM
SK-OV-3 [4]
  Activity: Active
[5]
  MTD: 200 mg/kg
MCF7; MCF7
  GI50: 158 nM
MCF7; MCF7, read-out: pLC50 (converted)
  CC50: > 100000 nM
MCF7; MCF7, read-out: pTGI
  TGI: > 100000 nM
SK-OV-3 [6]
  Activity: Active
Rattus norvegicus
  inhibition: 83%
HT-29; HT-29
  GI50: 309 nM
HT-29; HT-29, read-out: pLC50 (converted)
  CC50: > 100000 nM
HT-29; HT-29, read-out: pTGI (converted)
  TGI: 1200 nM
[7]
  Cmax: 155 ng/mL
[8]
  inhibition: 1%
[9]; HBC4
  GI50: 347 nM
[9]; HBC4, read-out: pLC50 (converted)
  CC50: > 100000 nM
[9]; HBC4, read-out: pTGI
  TGI: > 100000 nM
[10]; BSY-1
  GI50: 324 nM
[10]; BSY-1, read-out: pLC50 (converted)
  CC50: > 100000 nM
[10]; BSY-1, read-out: pTGI (converted)
  TGI: 13200 nM
ACHN
  GI50: 389 nM
ACHN; read-out: pLC50 (converted)
  CC50: > 100000 nM
ACHN; read-out: pTGI
  TGI: > 100000 nM
SK-OV-3 [11]
  Activity: Active
SK-OV-3 [12]
  Activity: Active
MKN-74; MKN-74
  GI50: 162 nM
MKN-74; MKN-74, read-out: pLC50 (converted)
  CC50: > 100000 nM
MKN-74; MKN-74, read-out: pTGI (converted)
  TGI: 871 nM
SK-OV-3 [13]
  GI50: 85.1 nM
SK-OV-3 [13]; read-out: pLC50 (the source's name) (converted)
  CC50: 63100 nM
SK-OV-3 [13]; read-out: pTGI (converted)
  TGI: 501 nM
OVCAR-8; OVCAR-8
  GI50: 162 nM
OVCAR-8; OVCAR-8, read-out: pLC50 (converted)
  CC50: > 100000 nM
OVCAR-8; OVCAR-8, read-out: pTGI (converted)
  TGI: 794 nM
NCI-H226; NCI-H226
  GI50: 355 nM
NCI-H226; NCI-H226, read-out: pLC50 (converted)
  CC50: > 100000 nM
NCI-H226; NCI-H226, read-out: pTGI
  TGI: > 100000 nM
MDA-MB-231; MDA-MB-231
  GI50: 155 nM
MDA-MB-231; MDA-MB-231, read-out: pLC50 (converted)
  CC50: > 100000 nM
MDA-MB-231; MDA-MB-231, read-out: pTGI (converted)
  TGI: 52500 nM
MAO-A
  inhibition at 10 µM: 52%
SK-OV-3 [14]
  Activity: Active
MKN-7; MKN-7
  GI50: 45.7 nM
MKN-7; MKN-7, read-out: pLC50 (converted)
  CC50: > 100000 nM
MKN-7; MKN-7, read-out: pTGI
  TGI: > 100000 nM
OVCAR-3
  Activity: 124%
SK-OV-3 [15]
  Activity: Active
KM12; KM12
  GI50: 67.6 nM
KM12; KM12, read-out: pLC50 (converted)
  CC50: > 100000 nM
KM12; KM12, read-out: pTGI
  TGI: > 100000 nM
